The record followed here is ChEMBL document CHEMBL1141407, “Synthesis and evaluation of 1,2,3-triazole containing analogues of the immunostimulant alpha-GalCer” (2007).

Active and inactive are the calls of the source. The calls are words filed in the database; no cut-off is given here.

The subject of assay [1] is Mus musculus. Put plainly: Elevation of IL4 in C57B/6 mouse at 1 ug, iv. Format: functional, organism-based. The method, boiled down:
(§1)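 Naive C57BL/6 mice given glycolipid at 1 µg/mouse by intravenous injection; serum IFN-γ and IL-4 measured by ELISA at several time points after dosing. Data are means ± SD of three mice, representative of two separate experiments.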

Assay [2] deals with Mus musculus. Put plainly: Elevation of IFN-gamma in C57B/6 mouse at 1 ug, iv. The format is functional, organism-based. The method, boiled down: as §1
Assay [3] has as its system DN32.D3. Put plainly: Stimulation of IL2 production in DN32.D3 cells after 16 hrs. Format: functional, cell-based. Conditions: Mus musculus. The method, boiled down:
(§2)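 Rat basophilic leukemia cells transfected with mouse CD1d were pulsed with glycolipid at various concentrations for 4 h, then washed three times with PBS. They were co-cultured with DN32.D3 NKT hybridoma cells (Vα14+) for 16 h, and IL-2 in the supernatant was measured by ELISA. Data are means ± SD of duplicates, representative of two experiments.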

Assay [4] concerns DN32.D3. Put plainly: Stimulation of IL2 production in DN32.D3 cells at 500 ng/mL after 16 hrs. Format: functional, cell-based. Particulars: Mus musculus. The method, boiled down:
as §2

The test system of assay [5] is Splenocyte. Put plainly: Stimulation of IL4 secretion from C57BL/6 mouse splenocytes at 125 ng/mL after 72 hrs relative to alphaGalCer. Format: functional. The gist of the method: (§3)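 Splenocytes from naive C57BL/6 mice were cultured with glycolipid at various concentrations for 72 h. IFN-γ and IL-4 in the supernatant were measured by ELISA and expressed as relative activities. Data are means ± SD of duplicates, representative of two experiments; significance by Student's t test.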

The test system of assay [6] is Splenocyte. Put plainly: Stimulation of IFN-gamma secretion from C57BL/6 mouse splenocytes at 125 ng/mL after 72 hrs. The format is functional. The gist of the method:
as §3

For assay [7], the system named is Splenocyte. Put plainly: Stimulation of IFN-gamma secretion from C57BL/6 mouse splenocytes at 32 ng/mL after 72 hrs. The format is functional. The method, boiled down:
as §3

Assay [8] deals with Mus musculus. Put plainly: Elevation of IL4 in C57B/6 mouse at 1 ug, iv after 2 hrs. Format: functional, organism-based. The method, boiled down: as §1
The subject of assay [9] is Mus musculus. Put plainly: Elevation of IFN-gamma in C57B/6 mouse at 1 ug, iv after 12 hrs. Format: functional, organism-based. The method, boiled down:
as §1

For assay [10], the system named is Splenocyte. Put plainly: Stimulation of IL4 secretion from C57BL/6 mouse splenocytes at 125 ng/mL after 72 hrs. The format is functional. The method, boiled down: as §3
Assay [11] has as its system Splenocyte. Put plainly: Stimulation of IL4 secretion from C57BL/6 mouse splenocytes at 32 ng/mL after 72 hrs. The format is functional. The method, boiled down:
as §3

The test system of assay [12] is DN32.D3. Put plainly: Stimulation of IL2 production in DN32.D3 cells at 32 ng/mL after 16 hrs. Conditions: Mus musculus. The format is functional, cell-based. The method, boiled down: as §2
The test system of assay [13] is Splenocyte. Put plainly: Stimulation of IL4 secretion from C57BL/6 mouse splenocytes at 32 ng/mL after 72 hrs relative to alphaGalCer. The format is functional. The method, boiled down: as §3
Assay [14] deals with Splenocyte. Put plainly: Stimulation of IFN-gamma secretion from C57BL/6 mouse splenocytes at 125 ng/mL after 72 hrs relative to alphaGalCer. Format: functional. The gist of the method:
as §3

Assay [15] concerns Splenocyte. Put plainly: Stimulation of IFN-gamma secretion from C57BL/6 mouse splenocytes at 32 ng/mL after 72 hrs relative to alphaGalCer. Format: functional. The gist of the method: as §3

Turning to `CCCCCCCCCCCCCCCCc1cn([C@@H](CO[C@H]2O[C@H](CO)[C@H](O)[C@H](O)[C@H]2O)[C@H](O)[C@H](O)CCCCCCCCCCCCCC)nn1`, the outcome in the assay with Mus musculus [1], with Mus musculus [2] and in the assay with DN32.D3 [3] was inactive.
On to `CCCCCCCCCCCCCC[C@@H](O)[C@@H](O)[C@H](CO[C@H]1O[C@H](CO)[C@H](O)[C@H](O)[C@H]1O)n1cc(CCCCCC)nn1`, for which the outcome in the assay with DN32.D3 [4], with Mus musculus [1] and in the assay on Mus musculus [2] was inactive.
Turning to `CCCCCCCCCCCCCCCCCCCCCCCc1cn([C@@H](CO[C@H]2O[C@H](CO)[C@H](O)[C@H](O)[C@H]2O)[C@H](O)[C@H](O)CCCCCCCCCCCCCC)nn1`, the outcome in the assay with Splenocyte [5] was Active.
For the compound `CCCCCCCCCCCCCCCCCCCCCCCCCC(=O)N[C@@H](CO[C@H]1O[C@H](CO)[C@H](O)[C@H](O)[C@H]1O)[C@H](O)[C@H](O)CCCCCCCCCCCCCC` [RGI-7000], the Activity in the assay with Splenocyte [6] is 12.8 ng/mL; with Splenocyte [7], 15.6 ng/mL; in the assay with Splenocyte [10] it was 0.9 ng/mL; in the assay on Splenocyte [11] it was 1.12 ng/mL. The outcome in the assay on Mus musculus [8] and in the assay with Mus musculus [9] was Active.
For `CCCCCCCCCCCCCC[C@@H](O)[C@@H](O)[C@H](CO[C@H]1O[C@H](CO)[C@H](O)[C@H](O)[C@H]1O)n1cc(CCCCCCC)nn1`, in the assay on Splenocyte [5], the result was Active. Also, the outcome in the assay with Mus musculus [1] and in the assay with Mus musculus [2] was inactive.
As to `CCCCCCCCCCCCCCCCCCCCCCCCc1cn([C@@H](CO[C@H]2O[C@H](CO)[C@H](O)[C@H](O)[C@H]2O)[C@H](O)[C@H](O)CCCCCCCCCCCCCC)nn1`, in the assay with DN32.D3 [12], the result was Active. Moreover, the Activity in the assay on Splenocyte [5] came to 1.09 ng/mL; in the assay on Splenocyte [13] it was 1.51 ng/mL; with Splenocyte [14] it was 11.5 ng/mL; with Splenocyte [15], 4.63 ng/mL.
